Measured values reported in ChEMBL document CHEMBL1147366, “Cytotoxic and antimalarial alkaloids from the tubers of Stephania pierrei” (J Nat Prod, 1993).
In brackets after ≈: the same amount, converted by molar mass.

test system: Plasmodium falciparum; assay: Antimalarial activity after 24 hrs against chloroquine-sensitive Plasmodium falciparum D6 infected type A+ human erythrocytes by [3H]hypoxanthine uptake; type: functional; conditions: read-out: ED50 (the source's name)

| Compound | EC50 [µg/mL] |
| --- | --- |
| COc1cc2c(c(O)c1OC)CCN1Cc3c(ccc(OC)c3OC)C[C@@H]21 | 1.61 (≈ 4.33 µM) |
| COc1cc2c(c(O)c1OC)[C@@H]1Cc3ccc(OC)c(OC)c3CN1CC2 | 4.34 (≈ 11.7 µM) |
| COc1cc2c(cc1OC)CN1CCc3cc(OC)c(OC)c(O)c3[C@@H]1C2 | 2.23 (≈ 6 µM) |
| COc1cc2c(cc1OC)[C@@H]1Cc3ccc(OC)c(OC)c3C[N+]1(C)CC2.[Cl-] (stereo partly specified) | > 10 |
| COc1ccc2c(c1O)C(Cc1ccc(O)cc1)[N+](C)(C)CC2.[Cl-] (racemic) | > 10 |
| COc1ccc(C[C@H]2c3cc(O)c(OC)cc3CCN2C)cc1O [(S)-RETICULINE] | 4.05 (≈ 12.3 µM) |
| C[C@@H]1CC[C@H]2[C@@H](C)C(=O)O[C@@H]3O[C@@]4(C)CC[C@@H]1[C@]32OO4 [ARTEMISININ] | 0.0006 (≈ 0.00213 µM) |
| CCN(CC)CCCC(C)Nc1ccnc2cc(Cl)ccc12 (stereo unspecified) [CHLOROQUINE] | 0.0013 (≈ 0.00406 µM) |
| COc1ccc2c(c1O)-c1c(O)c(OC)cc3c1[C@H](C2)[N+](C)(C)CC3 [MAGNOFLORINE] | > 10 |
| OC(c1cc(C(F)(F)F)nc2c(C(F)(F)F)cccc12)C1CCCCN1 (stereo unspecified) [MEFLOQUINE] | 0.0073 (≈ 0.0193 µM) |
| C=C[C@H]1CN2CC[C@H]1C[C@H]2[C@H](O)c1ccnc2ccc(OC)cc12 [QUININE] | 0.0094 (≈ 0.029 µM) |
| COc1cc2c(cc1OC)[C@@H]1Cc3ccc(OC)c(OC)c3CN1CC2 [TETRAHYDROPALMATINE] | > 10 |
| COc1cc2c(cc1OC)CN1CCc3cc(OC)c(OC)cc3[C@@H]1C2 [XYLOPININE] | > 10 |

test system: Plasmodium falciparum; assay: Antimalarial activity after 24 hrs against chloroquine-resistant Plasmodium falciparum W2 infected type A+ human erythrocytes by [3H]hypoxanthine uptake; type: functional; conditions: read-out: ED50 (the source's name)

| Compound | EC50 [µg/mL] |
| --- | --- |
| COc1cc2c(c(O)c1OC)CCN1Cc3c(ccc(OC)c3OC)C[C@@H]21 | 0.55 (≈ 1.48 µM) |
| COc1cc2c(c(O)c1OC)[C@@H]1Cc3ccc(OC)c(OC)c3CN1CC2 | 1.91 (≈ 5.14 µM) |
| COc1cc2c(cc1OC)CN1CCc3cc(OC)c(OC)c(O)c3[C@@H]1C2 | 1.94 (≈ 5.22 µM) |
| COc1cc2c(cc1OC)[C@@H]1Cc3ccc(OC)c(OC)c3C[N+]1(C)CC2.[Cl-] (stereo partly specified) | > 10 |
| COc1ccc2c(c1O)C(Cc1ccc(O)cc1)[N+](C)(C)CC2.[Cl-] (racemic) | > 10 |
| COc1ccc(C[C@H]2c3cc(O)c(OC)cc3CCN2C)cc1O [(S)-RETICULINE] | 4.47 (≈ 13.6 µM) |
| C[C@@H]1CC[C@H]2[C@@H](C)C(=O)O[C@@H]3O[C@@]4(C)CC[C@@H]1[C@]32OO4 [ARTEMISININ] | 0.0005 (≈ 0.00177 µM) |
| CCN(CC)CCCC(C)Nc1ccnc2cc(Cl)ccc12 (stereo unspecified) [CHLOROQUINE] | 0.0112 (≈ 0.035 µM) |
| COc1ccc2c(c1O)-c1c(O)c(OC)cc3c1[C@H](C2)[N+](C)(C)CC3 [MAGNOFLORINE] | > 10 |
| OC(c1cc(C(F)(F)F)nc2c(C(F)(F)F)cccc12)C1CCCCN1 (stereo unspecified) [MEFLOQUINE] | 0.0016 (≈ 0.00423 µM) |
| C=C[C@H]1CN2CC[C@H]1C[C@H]2[C@H](O)c1ccnc2ccc(OC)cc12 [QUININE] | 0.0245 (≈ 0.0755 µM) |
| COc1cc2c(cc1OC)[C@@H]1Cc3ccc(OC)c(OC)c3CN1CC2 [TETRAHYDROPALMATINE] | 5.02 (≈ 14.1 µM) |
| COc1cc2c(cc1OC)CN1CCc3cc(OC)c(OC)cc3[C@@H]1C2 [XYLOPININE] | > 10 |

test system: not listed separately; assay: Selectivity index, ED50 for human KB cells to ED50 for chloroquine-sensitive Plasmodium falciparum D6; type: toxicity, cell-based; conditions: read-out: Ratio ED50
In short: (§1)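 Selectivity index is the ED50 in KB cells divided by the ED50 against the P. falciparum strain (D-6, chloroquine-sensitive; W-2, chloroquine-resistant). Parasite ED50s are expressed in ng/ml and KB ED50s in µg/ml.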

| Compound | selectivity ratio |
| --- | --- |
| COc1cc2c(c(O)c1OC)CCN1Cc3c(ccc(OC)c3OC)C[C@@H]21 | > 12 |
| COc1cc2c(c(O)c1OC)[C@@H]1Cc3ccc(OC)c(OC)c3CN1CC2 | > 5 |
| COc1cc2c(cc1OC)CN1CCc3cc(OC)c(OC)c(O)c3[C@@H]1C2 | > 9 |
| C[C@@H]1CC[C@H]2[C@@H](C)C(=O)O[C@@H]3O[C@@]4(C)CC[C@@H]1[C@]32OO4 [ARTEMISININ] | > 33300 |
| C=C[C@H]1CN2CC[C@H]1C[C@H]2[C@H](O)c1ccnc2ccc(OC)cc12 [QUININE] | > 2130 |

test system: not listed separately; assay: Selectivity index, ED50 for human KB cells to ED50 for chloroquine-resistant Plasmodium falciparum W2; type: toxicity, cell-based; conditions: read-out: Ratio ED50; in short: as §1

| Compound | selectivity ratio |
| --- | --- |
| COc1cc2c(c(O)c1OC)CCN1Cc3c(ccc(OC)c3OC)C[C@@H]21 | > 36 |
| COc1cc2c(c(O)c1OC)[C@@H]1Cc3ccc(OC)c(OC)c3CN1CC2 | > 10 |
| COc1cc2c(cc1OC)CN1CCc3cc(OC)c(OC)c(O)c3[C@@H]1C2 | > 10 |
| C[C@@H]1CC[C@H]2[C@@H](C)C(=O)O[C@@H]3O[C@@]4(C)CC[C@@H]1[C@]32OO4 [ARTEMISININ] | 40000 |
| C=C[C@H]1CN2CC[C@H]1C[C@H]2[C@H](O)c1ccnc2ccc(OC)cc12 [QUININE] | > 820 |
